# Measured values from different studies.
# Each line is one published result; the experiments were not run side by side.
# CDK2 with cyclin A2: Cyclin-dependent kinase 2, with cyclin A2 (CDK2, Homo sapiens, UniProt P24941)
# ST14: Suppressor of tumorigenicity 14 protein (ST14, Homo sapiens, UniProt Q9Y5Y6)
SMILES,target,test,setting,endpoint,value
CC(=O)Nc1c(N)nc(SCC(=O)NN)[nH]c1=O,CDK2 with cyclin A2,"enzyme activity, inhibitor",1 nM,inhibition,8.32%
C=CC(=O)N1CCC(COCC(=O)N2CCN(c3nc(-c4cnc(N)nc4C(F)F)nc(N4CCOC[C@@H]4C)n3)CC2)CC1,"Protein kinase C eta type (PRKCH, Homo sapiens, UniProt P24723)","binding, competition with immobilised ligand",1 µM,remaining binding,100%
C=CC[C@H](NC(=O)[C@H](Cc1cscn1)NC(=O)CCc1ccccc1)C(=O)N[C@@H](CCCNC(=N)N)C(=O)c1nc2ccccc2s1,ST14,"enzyme activity, inhibitor",0.1 µM,remaining activity,41%
CNC(=O)c1cc(Oc2ccc(NC(=O)Nc3ccc(Cl)c(C(F)(F)F)c3)cc2)ccn1,CDK2 with cyclin A2,"enzyme activity, inhibitor",5 nM,inhibition,27.6%
COc1cc(-c2cncc3c2CN(C)Cc2cc(N4CCNCC4)ccc2-3)cc(OC)c1OC,"Dual specificity protein kinase CLK3 (CLK3, Homo sapiens, UniProt P49761)","enzyme activity, inhibitor",1 µM,remaining activity,103%
CCC[C@H](NC(=O)[C@H](Cc1cscn1)NC(=O)CCc1ccccc1)C(=O)N[C@@H](CCCNC(=N)N)C(=O)c1nc2ccccc2s1,ST14,"enzyme activity, inhibitor",0.1 µM,remaining activity,45%
CNc1ncc2c(/C=C/C(=O)N3CCC(OC)CC3)nn(Cc3cccc(C(F)(F)F)c3)c2n1,"Tyrosine-protein kinase ZAP-70 (ZAP70, Homo sapiens, UniProt P43403)","enzyme activity, inhibitor, radiometric",1 µM,remaining activity,95%
CC(=O)Nc1c(N)nc(SCC(=O)N/N=C/c2ccc([N+](=O)[O-])cc2)[nH]c1=O,CDK2 with cyclin A2,"enzyme activity, inhibitor",1 nM,inhibition,4.03%
C=CCCCCCC(C)(NC(=O)[C@H](Cc1cscn1)NC(=O)CCc1ccccc1)C(=O)N[C@@H](CCCNC(=N)N)C(=O)c1nc2ccccc2s1 (stereo partly shown),ST14,"enzyme activity, inhibitor",0.1 µM,remaining activity,89%
Cc1cc([C@@H](C)Nc2ccccc2C(=O)O)c2nc(N3CCC(F)(F)CC3)c(C#N)c(=O)n2c1,"Cyclin-dependent kinase 2 (CDK2, Homo sapiens, UniProt P24941)","binding, competition with immobilised ligand",10 µM,remaining binding,98%
